Data: ChEMBL document CHEMBL1156396, “Antifungal alkyl amino alcohols from the tropical marine sponge Haliclona n. sp” (2001)
The source made the active and inactive calls. No cut-off for these calls is given here.

Columns and labels:
Escherichia coli = assay: Antibacterial activity against Escherichia coli at 0.12 mg after 24 hrs by paper disk assay; type: functional, organism-based
Method in brief: (§1)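 Paper disk diffusion: 6 mm diameter disks loaded with 0.12 mg test substance, placed on plates seeded with the test organism and incubated 24 h at 28 °C; activity scored as diameter of growth-inhibition zone (mm).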

Bacillus subtilis = assay: Antibacterial activity against Bacillus subtilis at 0.12 mg after 24 hrs by paper disk assay; type: functional; method in brief: as §1
Candida albicans = assay: Antifungal activity against Candida albicans at 0.12 mg after 24 hrs by paper disk assay; type: functional, organism-based; method in brief: as §1
[1] = system: Trichophyton mentagrophytes; assay: Antifungal activity against Trichophyton mentagrophytes at 0.12 mg after 24 hrs by paper disk assay; type: functional; conditions: for zone of inhibition at 120 µg/disc: read-out: IZ; method in brief: as §1
Amorphotheca resinae = assay: Antifungal activity against Cladosporium resinae at 0.12 mg after 24 hrs by paper disk assay; type: functional; conditions: for zone of inhibition at 120 µg/disc: read-out: IZ; method in brief: as §1

SMILES | inhibition zone (IZ) (Escherichia coli) | inhibition zone (IZ) (Bacillus subtilis) | inhibition zone (IZ) (Candida albicans) | inhibition zone (IZ) [1] | inhibition zone (IZ) (Amorphotheca resinae) | zone of inhibition at 120 µg/disc (Bacillus subtilis; read-out: IZ) [mm] | zone of inhibition at 120 µg/disc [1] [mm] | zone of inhibition at 120 µg/disc (Amorphotheca resinae) [mm]
C=CCCCCCCCCC[C@@H](O)[C@H](C)NC(C)=O | inactive | inactive | inactive | inactive | inactive |  |  | 
CCCCCCCC/C=C\C[C@@H](O)[C@H](C)N | Active | Active | Active | Active | Active |  |  | 
C=CCCCCCCCCC[C@@H](OC(C)=O)[C@H](C)NC(C)=O [DIACETYL HALAMINOL A] | inactive |  | inactive | inactive | inactive | 7 |  | 
C=CCCCCCCCCC[C@@H](O)[C@H](C)N [HALAMINOL A] | Active | Active | Active |  |  |  | 10 | 10
C=CCCCCCCC[C@@H](O)[C@H](C)N [HALAMINOL B] | Active | Active | Active |  |  |  | 10 | 10
